Results pooled from the literature.
Compare with care: the assays were run in different laboratories.
Target: Tyrosine-protein kinase receptor UFO (AXL, Homo sapiens, UniProt P30530)
Sequence (P30530 26-894, as in one of the studies): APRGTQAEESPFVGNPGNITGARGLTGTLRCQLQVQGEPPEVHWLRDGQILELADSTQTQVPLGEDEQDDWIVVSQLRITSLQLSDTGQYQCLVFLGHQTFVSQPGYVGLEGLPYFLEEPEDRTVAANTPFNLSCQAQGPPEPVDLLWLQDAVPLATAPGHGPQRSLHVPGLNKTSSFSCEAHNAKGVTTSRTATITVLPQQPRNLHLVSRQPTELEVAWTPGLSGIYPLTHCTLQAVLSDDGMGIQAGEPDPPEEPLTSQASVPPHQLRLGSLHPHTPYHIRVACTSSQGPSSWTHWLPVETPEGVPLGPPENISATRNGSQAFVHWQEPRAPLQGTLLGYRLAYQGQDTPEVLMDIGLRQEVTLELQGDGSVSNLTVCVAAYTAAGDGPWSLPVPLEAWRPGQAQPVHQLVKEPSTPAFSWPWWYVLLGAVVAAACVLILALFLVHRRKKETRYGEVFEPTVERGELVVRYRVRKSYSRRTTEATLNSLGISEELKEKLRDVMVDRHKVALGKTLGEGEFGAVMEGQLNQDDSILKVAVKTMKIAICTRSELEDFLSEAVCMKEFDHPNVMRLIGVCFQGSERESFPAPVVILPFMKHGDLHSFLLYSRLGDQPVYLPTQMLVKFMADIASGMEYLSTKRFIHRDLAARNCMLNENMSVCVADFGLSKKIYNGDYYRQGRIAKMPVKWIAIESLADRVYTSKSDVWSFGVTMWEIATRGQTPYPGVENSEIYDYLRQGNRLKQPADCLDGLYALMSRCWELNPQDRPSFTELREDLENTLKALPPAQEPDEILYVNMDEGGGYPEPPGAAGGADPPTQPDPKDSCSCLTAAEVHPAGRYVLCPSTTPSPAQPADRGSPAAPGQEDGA

| Compound | read-out | technique | tested at | remaining binding [%] |
| --- | --- | --- | --- | --- |
| C[C@H]1CCN(c2nccc(-c3cnn4ncccc34)n2)C1 | binding |  | 1 µM | 49 |
| Cc1cnc(Nc2ccc(C(=O)N3CCC(N4CCCC4)CC3)cc2)nc1-c1cc2ccccc2s1 | binding | competition with immobilised ligand | 1 µM | 1 |
| COc1ncc2cc3ccccc3nc2c1C#N | cell-free assay | competition with immobilised ligand | 5 µM | 92 |
| CN(C)c1nccc(-c2cnc3ncccn23)n1 | binding |  | 1 µM | 100 |
| C[C@@H](c1cccc(C#N)c1)n1cc(Cl)cc(C(N)=O)c1=N | cell-free assay | competition with immobilised ligand | 1 µM | 100 |
| FC(F)(F)Oc1cccc(-c2cnc3ccc(-c4ccncc4)nn23)c1 | cell-free assay | competition with immobilised ligand | 5 µM | 74 |
| C[C@@H](c1ccc(-n2cnc3c(N)ncnc32)cc1)N1CCc2nn(C)c(Cc3ccccc3)c2C1=O | binding | competition with immobilised ligand | 0.1 µM | 100 |
| CO[C@@H](C)c1c(Nc2ccc([C@@H](N(C)C(=O)C3CCS(=O)(=O)CC3)C(F)(F)F)cc2)cnc2cc(Cl)nn12 | cell-free assay | competition with immobilised ligand | 1 µM | 77 |
| N[C@H]1CCN(c2nccc(-c3cnn4ncccc34)n2)C1 | binding |  | 1 µM | 97 |
| C[C@@H]1CN(c2ccc3ncc(-c4ccc5[nH]nc(C6CC6)c5c4)n3n2)C[C@H](C)O1 | binding | competition with immobilised ligand | 0.5 µM | 60 |
| Cc1nccc(COC(=O)N2C[C@@H]3[C@@H](CNC(=O)c4ccc5[nH]nnc5c4)[C@@H]3C2)n1 | cell-free assay | competition with immobilised ligand | 1 µM | 88 |
| CCN1CCN(Cc2ccc(C(=O)Nc3ccc(C)c(Oc4ccc5c(c4)CC(=O)N5)c3)cc2C(F)(F)F)CC1 | binding | competition with immobilised ligand | 1 µM | 98 |
| COc1cnc(Nc2cccc(S(N)(=O)=O)c2)nc1N1CCN(c2ccccc2)CC1 | binding | competition with immobilised ligand | 1 µM | 68 |
| C[C@H](c1ccnc(Nc2nc3ccc(-c4cc(N(C)C)ncn4)cc3[nH]2)c1)N1CCN(C(=O)CC(F)(F)F)CC1 | cell-free assay | competition with immobilised ligand | 0.1 µM | 100 |
| N#Cc1ccccc1CSc1nnc2c(n1)[nH]c1ccccc12 | binding | competition with immobilised ligand | 10 µM | 65 |
| CN(c1nccc(-c2cnn3ncccc23)n1)C1CC1 | binding |  | 1 µM | 78 |
| O=C(c1ccc(Nc2nccc(-c3cc4ccccc4s3)n2)cc1)N1CCC(N2CCCC2)CC1 | binding | competition with immobilised ligand | 1 µM | 33 |
| CC1CCCN1c1nccc(-c2cnn3ncccc23)n1 (stereo not drawn) | binding |  | 1 µM | 100 |
| COc1cccc(CNC(=O)c2nc3scc(COCc4ccc(C(=O)O)cc4)c3c(=O)[nH]2)c1 | cell-free assay | competition with immobilised ligand | 1 µM | 84.2 |
| O=C(NCCCN1CCOCC1)c1ccc(Nc2nccc(-c3cc4ccccc4s3)n2)cc1 | binding | competition with immobilised ligand | 1 µM | 38 |
| c1ccc(N2CCN(Cc3nc4ccccc4[nH]3)CC2)nc1 | binding | competition with immobilised ligand | 1 µM | 100 |
| c1cnn2ncc(-c3ccnc(N4CCC45COC5)n3)c2c1 | binding |  | 1 µM | 74 |
| C[C@H](c1ccc(F)cc1)N(Cc1cccc(C(=O)O)c1)C(=O)c1cnc2ccccc2c1 | cell-free assay | competition with immobilised ligand | 1 µM | 100 |
| O=C(NCC1CCOCC1)c1n[nH]cc1NC(=O)c1c(F)cccc1F | binding | competition with immobilised ligand | 1 µM | 91 |
